Measured values published in ChEMBL document CHEMBL5214977, “Discovery and Optimization of Quinoline Analogues as Novel Potent Antivirals against Enterovirus D68” (J Med Chem, 2022).
Calls of active or inactive are those of the source. The calls are words filed in the database; no cut-off is given here.

Tests used:
[1] = system: RD; assay: Cytotoxicity against human RD cells assessed as inhibition of cell viability by measuring ATP level incubated for 72 hrs by cell titer-glo luminescent cell viability assay; format: functional
Procedure, shortened: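 Uninfected RD cells seeded at 1.5 × 10^4/well and grown 24 h, then exposed to compound in 3-fold dilutions (0.01–200 μM), with DMSO as cell control. ATP read by CellTiter-Glo luminescence after 72 h; CC50 is the 50% cytotoxic concentration.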

[2] = Selectivity index, ratio of CC50 for human RD cells to EC50 for Enterovirus-D68 STL-2014-12 infected in human RD cells to; format: toxicity, cell-based; details: for selectivity ratio: RD cells, read-out: Ratio CC50/EC50
Procedure, shortened: (§1)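 EC50 came from a CPE reduction assay. RD cells (1.5 × 10^4 per well, grown 24 h) were infected with 100 TCID50 of the named strain and given 3-fold dilutions from 0.01 to 200 μM. After 72 h at 37 °C, ATP was read by CellTiter-Glo and normalized to infected and uninfected controls. CC50 came from uninfected cells under the same dilutions, 72 h and ATP readout. SI = CC50/EC50.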

[3] = system: enterovirus D68; assay: Antiviral activity against Enterovirus-D68 STL-2014-12 infected in human RD cells assessed as reduction in virus induced cytopathic effect by measuring ATP level incubated for 72 hrs by cell titer-glo luminescent cell viability assay; format: functional, organism-based
Procedure, shortened: (§2)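 RD cells seeded at 1.5 × 10^4/well and grown 24 h, then given 100 TCID50 virus plus compound in 3-fold dilutions (0.01–200 μM). DMSO control. Incubated 37 °C for 72 h; ATP read by CellTiter-Glo luminescence and normalized to uninfected and infected controls. EC50 is the concentration giving 50% CPE reduction. Strains: STL-2014-12, US/KY/14-18953, US/MO/14-18947, Fermon.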

[4] = Selectivity index, ratio of CC50 for human RD cells to EC50 for Enterovirus-D68 fermon infected in human RD cells; format: toxicity, cell-based; details: read-out: Ratio CC50/EC50; procedure, shortened: as §1
[5] = system: enterovirus D68; assay: Antiviral activity against Enterovirus-D68 US/KY/14-18953 infected in human RD cells assessed as reduction in virus induced cytopathic effect by measuring ATP level incubated for 72 hrs by cell titer-glo luminescent cell viability assay; format: functional, organism-based; details: Enterovirus D, US/KY/14-18953, RD; procedure, shortened: as §2
[6] = Selectivity index, ratio of CC50 for human RD cells to EC50 for Enterovirus-D68 US/KY/14-18953 infected in human RD cells; format: toxicity, cell-based; details: read-out: Ratio CC50/EC50; procedure, shortened: as §1
[7] = system: enterovirus D68; assay: Antiviral activity against Enterovirus-D68 US/MO/14-18947 infected in human RD cells assessed as reduction in virus induced cytopathic effect by measuring ATP level incubated for 72 hrs by cell titer-glo luminescent cell viability assay; format: functional, organism-based; details: Enterovirus D, US/MO/14-18947, RD; procedure, shortened: as §2
[8] = Selectivity index, ratio of CC50 for human RD cells to EC50 for Enterovirus-D68 US/MO/14-18947 infected in human RD cells; format: toxicity, cell-based; details: read-out: Ratio CC50/EC50; procedure, shortened: as §1
[9] = system: enterovirus D68; assay: Antiviral activity against Enterovirus-D68 fermon infected in human RD cells assessed as reduction in virus induced cytopathic effect by measuring ATP level incubated for 72 hrs by cell titer-glo luminescent cell viability assay; format: functional, organism-based; details: Enterovirus D; procedure, shortened: as §2
[10] = system: enterovirus D68; assay: Antiviral activity against Enterovirus D68 infected in human RD cells assessed as inhibition of VP1 expression level incubated for 1.5 hrs by Western blot analysis; format: functional, organism-based; details: dose 0.1-10 µM, DDE = dose-dependent effect
Procedure, shortened: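 RD cells (8.0 × 10^4 per well) were grown for 24 h, then infected with EV-D68 at MOI 0.01 for 1.5 h with gradient-diluted compound or DMSO. Lysates were made at 12 hpi in RIPA buffer and run on 10% SDS-PAGE. Blots were probed with anti-EV-D68 VP1 and anti-tubulin antibodies, with HRP secondary and ECL detection.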

[11] = system: enterovirus D68; assay: Antiviral activity against Enterovirus D68 infected in human RD cells assessed as inhibition of VP1 expression level incubated for 12 hrs by Hoechst 33342 staining based immunofluorescence assay; format: functional, organism-based; details: dose 0.1-10 µM, DDE = dose-dependent effect
Procedure, shortened: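 RD cells were infected with EV-D68 at MOI 1 together with compound for 12 h. Cells were fixed in 4% formaldehyde for 30 min and permeabilized in 0.1% Triton X-100 for 30 min, then blocked with 5% bovine serum. Staining used rabbit anti-VP1 with an Alexa-546 secondary and 1 μM Hoechst33342 nuclear stain, imaged by fluorescence microscopy.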

[12] = system: enterovirus D68; assay: Antiviral activity against Enterovirus D68 infected in human RD cells assessed as inhibition of viral replication at 1 uM incubated for 1.5 hrs by crystal violet staining based plaque formation assay; format: functional, organism-based
Procedure, shortened: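 Overnight RD monolayers received serially diluted virus stock plus compound for 1.5 h. Supernatant was removed and cells were overlaid with 2× DMEM containing 2% low-melting agarose. At 72 hpi cells were fixed with 4% paraformaldehyde for 4 h at room temperature and stained with 1% crystal violet to count plaques.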

[13] = system: enterovirus D68; assay: Antiviral activity against Enterovirus-D68 infected in human HeLa cells assessed as reduction in virus induced cytopathic effect incubated for […] by plaque reduction assay; format: functional, organism-based; details: Enterovirus D
[14] = Enterovirus D, STL-2014-12, RD, 72 h

Row | SMILES | CC50 [1] | selectivity ratio [2] | EC50 [3, 14] | further results
1 | CCCCc1ccc(-c2ccc3ncc(-c4noc(C(F)(F)F)n4)cc3c2)cc1 | > 7400 nM | > 39 | 190 nM | 
2 | CCOC(=O)c1cnc2ccc(-c3ccc(N)cc3)cc2c1 | > 7400 nM | > 16 | 470 nM | 
3 | CCc1nc(-c2cnc3ccc(-c4ccccc4N)cc3c2)no1 | 2350 nM | 9 | 2350 nM | 
4 | COc1ccc(-c2ccc3ncc(-c4noc(C)n4)cc3c2)cc1 | > 66700 nM | > 131 | 510 nM | 
5 | CCOC(=O)c1cnc2ccc(-c3ccccc3N)cc2c1 | > 7400 nM | > 1 | 6260 nM | 
6 | CCCc1ccc(-c2ccc3ncc(C(=O)OCC)cc3c2)cc1 | > 7400 nM | > 6 | 1290 nM | 
7 | CCc1ccc(-c2ccc3ncc(-c4noc(CC)n4)cc3c2)cc1 | > 22200 nM | > 38 | 590 nM | 
8 | Cc1nc(-c2cnc3ccc(-c4ccc(O)cc4)cc3c2)no1 | > 2500 nM | > 5 | 460 nM | 
9 | Fc1ccc(-c2ccc3ncc(-c4noc(C(F)(F)F)n4)cc3c2)cc1 | > 7400 nM | > 6 | 1220 nM | 
10 | CCc1nc(-c2cnc3ccc(-c4ccc(O)cc4)cc3c2)no1 | > 2500 nM | > 13 | 190 nM | 
11 | CCc1nc(-c2cnc3ccc(-c4ccc(N)cc4)cc3c2)no1 [listing 1 of 2 here] | > 2500 nM |  | 100 nM | Ratio CC50/EC50 [2]: > 25
12 | CCCCc1ccc(-c2ccc3ncc(-c4noc(CC)n4)cc3c2)cc1 | > 7400 nM | > 41 | 180 nM | 
13 | FC(F)(F)c1nc(-c2cnc3ccc(-c4ccccc4)cc3c2)no1 | > 22200 nM | > 30 | 750 nM | 
14 | CCCc1ccc(-c2ccc3ncc(-c4noc(CC)n4)cc3c2)cc1 | > 7400 nM | > 14 | 530 nM | 
15 | CCCCc1ccc(-c2ccc3ncc(C(=O)OCC)cc3c2)cc1 | > 7400 nM | > 9 | 850 nM | 
16 | CCOC(=O)c1cnc2ccc(-c3ccc(C(C)C)cc3)cc2c1 | > 7400 nM | > 2 | 1050 nM | 
17 | Cc1ccc(-c2ccc3ncc(-c4noc(C(F)(F)F)n4)cc3c2)cc1 | > 22200 nM | > 49 | 450 nM | 
18 | CCc1nc(-c2cnc3ccc(-c4ccc(C)cc4)cc3c2)no1 | > 7400 nM | > 12 | 610 nM | 
19 | CCc1nc(-c2cnc3ccc(-c4cccc(N)c4)cc3c2)no1 | > 7400 nM | > 44 | 170 nM | 
20 | Cl.Nc1ccc(-c2ccc3ncc(-c4noc(C(F)(F)F)n4)cc3c2)cc1 |  |  |  | selectivity ratio [4]: > 123; EC50 [5]: 90 nM; selectivity ratio [6]: > 123; EC50 [7]: 90 nM; selectivity ratio [8]: > 123; Ratio CC50/EC50 [2]: > 111; EC50 [9]: 90 nM; EC50 ([3]; rd): 100 nM
21 | CCc1nc(-c2cnc3ccc(-c4ccc(Cl)cc4)cc3c2)no1 | > 22200 nM | > 7 | 3020 nM | 
22 | CCc1nc(-c2cnc3ccc(-c4ccc(N)cc4)cc3c2)no1 [listing 2 of 2 here] |  |  |  | Activity [10]: Dde; Activity [11]: Dde; Activity [12]: Active
23 | FC(F)(F)c1nc(-c2cnc3ccc(-c4ccc(Cl)cc4)cc3c2)no1 | > 200000 nM | > 8 | 24300 nM | 
24 | CCOC(=O)c1ccc(OCCC2CCN(c3ccc(C)nn3)CC2)cc1 [PIRODAVIR] |  |  |  | EC50 [13]: 1610 nM
